Laboratory results: ChEMBL document CHEMBL4400516, “A novel cereblon modulator for targeted protein degradation” (Eur J Med Chem, 2019)
Blank lines part the entries; values can stand above or below the compound they belong to. Activity calls are given as the source filed them. No cut-off for these calls is given here.

Experiments:
CWR22R = assay: Antiproliferative activity against human 22Rv1 cells after 72 hrs by CelTiter-Glo reagent-based luminescence assay; format: functional; settings: 22Rv1, 72 h
Summary of the method: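 22Rv1 cells, 15,000 per well, exposed to compound at indicated concentrations for 72 hr. Viability read by CellTiter-Glo luminescence; relative growth versus DMSO-treated control. IC50 from nonlinear log(inhibitor) versus response fit.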

[1] = biological target: Bromodomain-containing protein 4 (Homo sapiens) (UniProt O60885); assay: Induction of BRD4 degradation in CRBN knockdown human 22RV1 cells by immunoblotting analysis
Summary of the method: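 22Rv1 cells transfected with CRBN siRNA or negative-control siRNA using RNAiMAX. After 48 h, degrader added for 12 h. Lysates in HEPES/Triton X-100 buffer with protease inhibitor, then SDS-PAGE and immunoblot.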

[2] = biological target: T1, Protein cereblon/Bromodomain-containing protein 4 (Homo sapiens, UniProt O60885+Q96SW2); assay: Induction of CRBN-mediated BRD4 degradation in human 22RV1 cells measured after 24 hrs by immunoblotting analysis; format: cell-based
T1 sequence (Q96SW2 whole entry, looked up, other chains not shown): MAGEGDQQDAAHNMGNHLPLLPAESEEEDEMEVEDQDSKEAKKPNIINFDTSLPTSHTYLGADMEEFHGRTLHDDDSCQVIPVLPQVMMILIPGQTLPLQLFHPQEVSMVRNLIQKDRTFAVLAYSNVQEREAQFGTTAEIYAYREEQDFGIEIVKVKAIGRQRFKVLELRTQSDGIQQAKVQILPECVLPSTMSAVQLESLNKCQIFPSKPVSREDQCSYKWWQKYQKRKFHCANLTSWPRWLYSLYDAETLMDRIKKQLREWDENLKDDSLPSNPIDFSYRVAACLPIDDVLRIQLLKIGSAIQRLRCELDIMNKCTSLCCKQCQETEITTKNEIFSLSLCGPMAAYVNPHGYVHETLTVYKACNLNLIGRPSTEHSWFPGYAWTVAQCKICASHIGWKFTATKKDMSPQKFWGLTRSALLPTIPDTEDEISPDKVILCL

[3] = biological target: Protein cereblon/Bromodomain-containing protein 3 (Homo sapiens) (UniProt Q15059+Q96SW2); assay: Induction of CRBN-mediated BRD3 degradation in human 22RV1 cells up to 1000 nM measured after 24 hrs by immunoblotting analysis; format: cell-based
Protein cereblon/Bromodomain-containing protein 3 (Homo sapiens), sequence (Q15059 2-726 limits assumed): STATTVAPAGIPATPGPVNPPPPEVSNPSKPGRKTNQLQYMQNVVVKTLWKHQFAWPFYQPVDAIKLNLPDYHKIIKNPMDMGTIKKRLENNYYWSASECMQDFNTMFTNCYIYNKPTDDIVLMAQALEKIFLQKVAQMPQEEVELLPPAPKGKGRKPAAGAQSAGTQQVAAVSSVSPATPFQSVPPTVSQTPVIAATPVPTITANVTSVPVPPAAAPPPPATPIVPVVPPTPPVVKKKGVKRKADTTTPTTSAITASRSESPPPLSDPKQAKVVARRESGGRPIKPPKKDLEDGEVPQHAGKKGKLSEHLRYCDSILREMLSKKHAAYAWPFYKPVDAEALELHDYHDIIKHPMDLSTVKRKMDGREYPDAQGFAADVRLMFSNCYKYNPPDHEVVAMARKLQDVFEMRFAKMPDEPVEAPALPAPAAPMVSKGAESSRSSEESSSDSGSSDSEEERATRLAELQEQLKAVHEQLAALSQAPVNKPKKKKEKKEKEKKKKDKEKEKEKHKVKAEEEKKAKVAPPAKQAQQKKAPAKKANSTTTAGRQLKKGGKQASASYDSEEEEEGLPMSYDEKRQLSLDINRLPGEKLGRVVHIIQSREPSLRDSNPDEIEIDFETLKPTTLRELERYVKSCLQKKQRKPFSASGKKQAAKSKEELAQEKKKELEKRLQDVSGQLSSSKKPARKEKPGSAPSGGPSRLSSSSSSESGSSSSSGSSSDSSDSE
Protein cereblon/Bromodomain-containing protein 3 (Homo sapiens), sequence (Q96SW2 whole entry partner): as the sequence (Q96SW2 whole entry, looked up, other chains not shown) above
Summary of the method: (§1)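 22Rv1 prostate cancer cells (RPMI-1640, 10% FBS) given a 24 h dose titration. Lysates in HEPES/Triton X-100 buffer with protease inhibitor, then SDS-PAGE, nitrocellulose transfer and immunoblot.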

[4] = biological target: T1, Protein cereblon/Bromodomain-containing protein 4; assay: Induction of CRBN-mediated BRD4 degradation in human 22RV1 cells in presence of neddylation inhibitor MLN4924 by immunoblotting analysis; format: cell-based
[5] = biological target: T1, Protein cereblon/Bromodomain-containing protein 4; assay: Induction of CRBN-mediated BRD4 degradation in human 22RV1 cells in presence of TD-106 by immunoblotting analysis; format: cell-based
[6] = biological target: T1, Protein cereblon/Bromodomain-containing protein 4; assay: Induction of CRBN-mediated BRD4 degradation in human 22RV1 cells in presence of JQ1 by immunoblotting analysis; format: cell-based
[7] = biological target: Protein cereblon/Bromodomain-containing protein 2 (Homo sapiens) (UniProt P25440+Q96SW2); assay: Induction of CRBN-mediated BRD2 degradation in human 22RV1 cells up to 1000 nM measured after 24 hrs by immunoblotting analysis; format: cell-based; summary of the method: as §1
Protein cereblon/Bromodomain-containing protein 2 (Homo sapiens), sequence (P25440 whole entry, looked up): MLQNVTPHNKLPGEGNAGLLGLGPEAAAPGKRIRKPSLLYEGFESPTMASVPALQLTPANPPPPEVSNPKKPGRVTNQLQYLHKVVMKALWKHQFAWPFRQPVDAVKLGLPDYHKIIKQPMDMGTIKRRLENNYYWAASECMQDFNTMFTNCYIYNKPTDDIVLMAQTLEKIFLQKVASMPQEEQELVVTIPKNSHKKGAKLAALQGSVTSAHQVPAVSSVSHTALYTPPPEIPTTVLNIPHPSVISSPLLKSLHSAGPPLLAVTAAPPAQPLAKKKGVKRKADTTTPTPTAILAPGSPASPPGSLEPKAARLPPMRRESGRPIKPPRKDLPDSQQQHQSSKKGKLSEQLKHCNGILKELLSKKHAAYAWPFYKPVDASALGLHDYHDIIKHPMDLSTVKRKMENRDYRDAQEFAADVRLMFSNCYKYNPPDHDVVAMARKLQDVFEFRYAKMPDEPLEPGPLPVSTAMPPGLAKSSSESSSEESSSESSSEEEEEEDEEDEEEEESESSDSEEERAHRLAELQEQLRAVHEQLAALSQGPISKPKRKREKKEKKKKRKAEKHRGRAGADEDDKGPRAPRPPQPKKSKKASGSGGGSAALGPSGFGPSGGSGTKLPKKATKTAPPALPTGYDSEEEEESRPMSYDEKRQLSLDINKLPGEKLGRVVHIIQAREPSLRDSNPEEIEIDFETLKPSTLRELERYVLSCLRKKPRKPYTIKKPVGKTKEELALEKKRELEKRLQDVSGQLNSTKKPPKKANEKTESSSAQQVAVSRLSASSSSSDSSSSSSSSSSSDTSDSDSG
Protein cereblon/Bromodomain-containing protein 2 (Homo sapiens), sequence (Q96SW2 whole entry, looked up): as the sequence (Q96SW2 whole entry, looked up, other chains not shown) above

[8] = biological target: Protein cereblon/Zinc finger protein Aiolos (Homo sapiens) (UniProt Q96SW2+Q9UKT9); assay: Induction of CRBN ubiquitin ligase-mediated IKZF3 degradation in human U266 cells up to 10 uM measured after 12 hrs by immunoblotting analysis
Protein cereblon/Zinc finger protein Aiolos (Homo sapiens), sequence (Q96SW2 whole entry, looked up): as the sequence (Q96SW2 whole entry, looked up, other chains not shown) above
Protein cereblon/Zinc finger protein Aiolos (Homo sapiens), sequence (Q9UKT9 whole entry, looked up): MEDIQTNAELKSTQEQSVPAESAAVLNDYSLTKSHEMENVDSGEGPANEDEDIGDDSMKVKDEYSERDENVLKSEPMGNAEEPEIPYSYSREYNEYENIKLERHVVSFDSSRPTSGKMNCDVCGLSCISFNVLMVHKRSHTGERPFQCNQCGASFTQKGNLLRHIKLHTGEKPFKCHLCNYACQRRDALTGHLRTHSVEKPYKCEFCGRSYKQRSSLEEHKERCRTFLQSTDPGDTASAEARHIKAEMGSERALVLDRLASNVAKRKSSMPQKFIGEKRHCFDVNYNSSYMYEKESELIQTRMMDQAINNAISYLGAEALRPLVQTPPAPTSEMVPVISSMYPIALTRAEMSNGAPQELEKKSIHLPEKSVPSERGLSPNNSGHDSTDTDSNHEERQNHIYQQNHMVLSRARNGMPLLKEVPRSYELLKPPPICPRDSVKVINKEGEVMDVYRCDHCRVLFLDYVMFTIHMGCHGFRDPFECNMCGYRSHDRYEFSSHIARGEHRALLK

[9] = biological target: T1, Protein cereblon/Bromodomain-containing protein 4; assay: Induction of CRBN-mediated BRD4 degradation in human 22RV1 cells in presence of proteasome inhibitor bortezomib by immunoblotting analysis; format: cell-based
[10] = biological target: T1, Protein cereblon/Bromodomain-containing protein 4; assay: Induction of Xpress-tagged CRBN (unknown origin)/FALG-tagged BRD4 (unknown origin) protein-protein interaction by immunoblotting analysis; format: protein assay
Summary of the method: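 Cells co-transfected with Xpress-CRBN and FLAG-BRD4 using X-tremeGENE HP. Lysates incubated with anti-FLAG magnetic beads, 4 °C for 3 h. Beads washed in lysis buffer and 500 mM NaCl wash buffer, eluted in SDS sample buffer, and immunoblotted.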

NCI-H929 = assay: Antiproliferative activity against human NCI-H929 cells after 72 hrs by WST-1 assay; format: functional; settings: NCI-H929, 72 h
Summary of the method: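 NCI-H929 myeloma cells (RPMI-1640, 10% FBS, 0.05 mM 2-mercaptoethanol) seeded at 30% confluency and dosed the next day. After 72 h, WST-1 reagent added and absorbance at 450 nm read. IC50 from nonlinear log(inhibitor) versus response fit.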

[11] = Toxicity in CB-17/IcrCri SCID mouse xenografted with human TMD8 cells assessed as change in body weight at 50 mg/kg, ip qd for 14 days measured twice weekly during compound dosing; format: organism-based; settings: in vivo, 336 h
TMD8 = assay: Antitumor activity against human TMD8 cells xenografted in CB-17/IcrCri SCID mouse assessed as tumor growth inhibition at 50 mg/kg, ip qd for 14 days measured during compound dosing; format: functional, organism-based
Summary of the method: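 Female CB-17/IcrCri-scid mice carried subcutaneous TMD8 tumours in the right flank. Dosing began at about 150 mm3 mean tumour volume: 50 mg/kg i.p. once daily for 14 days in 20% PEG 400 / 3% Tween 80 in PBS, with DMSO as control. Calipers twice weekly; volume = length x width² x 0.5. Mean ± SE, n = 6.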

[12] = Toxicity in CB-17/IcrCri SCID mouse xenografted with human TMD8 cells assessed as adverse effect at 50 mg/kg, ip qd for 14 days; format: organism-based; settings: in vivo, 336 h
Summary of the method: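 TMD8 subcutaneous xenografts in female CB-17/IcrCri-scid mice dosed i.p. at 50 mg/kg daily for 14 days in 20% PEG 400 / 3% Tween 80 in PBS, starting at about 150 mm3 tumours. Animals observed daily for signs of morbidity or mortality.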

- Activity [1]: inactive
- DC50 [2]: 0.32 nM
- Activity [3]: Active
- Activity [4]: inactive
- Activity [5]: inactive
- Activity [6]: inactive
- Activity [7]: Active
- Activity [8]: Active
- Activity [9]: inactive
- Activity [10]: Active
Compound: Cc1sc2c(c1C)C(c1ccc(Cl)cc1)=N[C@@H](CC(=O)Nc1cccc(OCCOCCOCCNc3cccc4nnn(C5CCC(=O)NC5=O)c(=O)c34)c1)c1nnc(C)n1-2 (some centres not stated)
- CC50 (CWR22R): 20.1 nM

- DC50 [2]: 3.3 nM
Compound: Cc1sc2c(c1C)C(c1ccc(Cl)cc1)=N[C@@H](CC(=O)Nc1ccc(OCCOCCOCCNc3cccc4nnn(C5CCC(=O)NC5=O)c(=O)c34)cc1)c1nnc(C)n1-2 (some centres not stated)

Compound: Nc1cccc2nnn(C3CCC(=O)NC3=O)c(=O)c12 (configuration not stated)
- CC50 (NCI-H929): 39 nM
- Activity [11]: Non-Toxic
- TGI (TMD8): Active
- Activity [12]: Non-Toxic

Compound: Nc1cccc2c1C(=O)N(C1CCC(=O)NC1=O)C2=O (configuration not stated) [POMALIDOMIDE]
- CC50 (NCI-H929): 35 nM
